Test results reported in ChEMBL document CHEMBL1150247, “Structural determinants for affinity enhancement of a dual antagonist peptide entry inhibitor of human immunodeficiency virus type-1” (J Med Chem, 2008).
The source made the active and inactive calls. The calls are words filed in the database; no cut-off is given here.

Legend:
[1] = test system: Human immunodeficiency virus 1; assay: Binding affinity to immobilized HIV1 YU2 gp120 upto 1 mM by surface plasmon resonance method
Summary of the method: (§1)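 YU2 gp120 (Drosophila S2-expressed, F105-affinity purified) amine-coupled to CM5 chip (~4000 RU); peptides in PBS injected at 15 μL/min, 5 min association, 5 min dissociation. Buffer and anti-IL5Rα 2B6R control-surface responses subtracted; kinetic constants fitted in BIAevaluation.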

[2] = Inhibition of HIV1 YU2 gp120 binding to immobilized CD4 binding site specific immunoglobulin G b12 monoclonal antibody by surface plasmon resonance method; set-up: species or system Human immunodeficiency virus 1
[3] = Inhibition of HIV1 YU2 gp120 binding to immobilized CD4 by surface plasmon resonance method; set-up: species or system Human immunodeficiency virus 1
[4] = test system: Human immunodeficiency virus 1; assay: Antiviral activity against HIV1 BaL in CCR5 expressing P4 cells after 2 hrs; format: functional, organism-based; settings: Human immunodeficiency virus 1, BaL, P4, 2 h
Summary of the method: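 P4-CCR5 cells (DMEM, 10% FBS, puromycin) seeded 1.2×10^4/well ~18 h ahead; exposed 2 h to HIV-1 BaL plus peptide, washed, cultured 46 more h; infection read by β-galactosidase reporter assay. Infectivity relative to mock-treated infected cells; IC50 from sigmoidal dose-response fit; two independent experiments combined.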

[5] = Inhibition of HIV1 YU2 gp120 binding to immobilized CD4 binding site specific b6 monoclonal antibody by surface plasmon resonance method; set-up: species or system Human immunodeficiency virus 1
[6] = Inhibition of HIV1 YU2 gp120 binding to immobilized CD4 induced 17b monoclonal antibody by surface plasmon resonance method; set-up: species or system Human immunodeficiency virus 1
[7] = Inhibition of HIV1 YU2 gp120 binding to immobilized CD4 binding site specific F105 monoclonal antibody by surface plasmon resonance method; set-up: species or system Human immunodeficiency virus 1
[8] = Cytotoxicity against CCR5 expressing human P4 cells after 2 hrs by MTT assay; format: cell-based; settings: p4, 2 h
Summary of the method: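 P4-CCR5 cells seeded 4×10^4/well ~18 h ahead, exposed 2 h to varying peptide concentrations, washed, then viability by MTT; triplicate in two independent assays.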

[9] = Binding affinity to HIV1 YU2 gp120 by isothermal titration calorimetric method; set-up: species or system Human immunodeficiency virus 1
[10] = Binding affinity to immobilized HIV1 YU2 gp120 by surface plasmon resonance method; set-up: species or system Human immunodeficiency virus 1; summary of the method: as §1

## CC[C@H](C)[C@H](NC(=O)[C@@H](N)CCCNC(=N)N)C(=O)N[C@@H](CC(N)=O)C(=O)N[C@@H](CC(N)=O)C(=O)N[C@H](C(=O)N1C[C@@H](n2cc(C3(N)CCCCC3)nn2)C[C@H]1C(=O)N[C@@H](Cc1c[nH]c2ccccc12)C(=O)N[C@@H](CO)C(=O)N[C@@H](CCC(=O)O)C(=O)N[C@@H](C)C(=O)N[C@@H](CCSC)C(=O)N[C@@H](CCSC)C(=O)O)[C@@H](C)CC
[1]
  Activity: inactive

## CC[C@H](C)[C@H](NC(=O)[C@@H](N)CCCNC(=N)N)C(=O)N[C@@H](CC(N)=O)C(=O)N[C@@H](CC(N)=O)C(=O)N[C@H](C(=O)N1CCC[C@H]1C(=O)N[C@@H](Cc1c[nH]c2ccccc12)C(=O)N[C@@H](CO)C(=O)N[C@@H](CCC(=O)O)C(=O)N[C@@H](C)C(=O)N[C@@H](CCSC)C(=O)N[C@@H](CCSC)C(=O)O)[C@@H](C)CC [RINNIPWSEAMM]
[2]
  IC50: 8.8 µM
[3]
  IC50: 5.4 µM
[4]
  IC50: 48 µM
[5]
  IC50: 10 µM
[6]
  IC50: 7.2 µM
[7]
  IC50: 6.4 µM
[8]
  Activity: Non-toxic
[9]
  Kd: 2.6 µM
[10]
  Kd: 5 µM

## CC[C@H](C)[C@H](NC(=O)[C@@H](N)CCCNC(=N)N)C(=O)N[C@@H](CC(N)=O)C(=O)N[C@@H](CC(N)=O)C(=O)N[C@H](C(=O)N1C[C@@H](n2cc(-c3ccccc3)nn2)C[C@H]1C(=O)N[C@@H](Cc1c[nH]c2ccccc12)C(=O)N[C@@H](CO)C(=O)N[C@@H](CCC(=O)O)C(=O)N[C@@H](C)C(=O)N[C@@H](CCSC)C(=O)N[C@@H](CCSC)C(=O)O)[C@@H](C)CC
[2]
  IC50: 0.162 µM
[3]
  IC50: 0.154 µM
[4]
  IC50: 1.4 µM
[5]
  IC50: 0.106 µM
[6]
  IC50: 0.172 µM
[7]
  IC50: 0.109 µM
[8]
  Activity: Non-toxic
[9]
  Kd: 0.033 µM
[10]
  Kd: 0.023 µM
